Hits are enriched below; roughly 1.6% of the tested compounds scored in any of these assays.
NR2E3 ag-1: NR2E3 (human) agonism | Q9Y5X4 | GST-NR2E3/biotin-RetCOR TR-FRET, 1536-well | inhibition of corepressor binding, % at 4.78 µM | 0.12% of 320,000 active;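 active = percent inhibition above the cutoff of mean plus 3 SD of all tested compounds, set per screening campaign, cut at about 20% in these data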;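 also: 0% = DMSO wells and 100% = biotin wells as full block of FRET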
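Test system – NR2E3–RetCOR corepressor complex · Quantity – NR2E3 fusion 1.35 nM · Buffer or medium – Tris pH 7.5 · Incubation – Compound–protein incubation for 5 h at 4 °C · Technique – TR-FRET, Eu(K)-anti-GST donor, streptavidin-D2 acceptor, ex 340, em 617/671 nm · Evaluation – percent inhibition of 671/617 nm emission ratio versus biotin and DMSO controls · Plate – 1536-well format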
PG9 Ab binder: small molecules binding HIV-1 gp120 antibody PG9; TR-FRET gp120-PG9 antibody binding; inhibition, % at 6.7 µM; 0.43% of 360,000 active; AID 624416; in the data active = inhibition above about 8.5%
Rev-erbA mod: modulates human Rev-erb alpha binding to DNA; P20393; Rev-erbα–FITC-DNA binding, fluorescence polarization, 90 min; activity, % at 10 µM; 0.79% of 370,000 active;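 active = activity above about 14%, limit read from the data; passing the limit was not always enough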;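 also: 0% = DMSO wells with 35 nM protein and 100% = DMSO wells with 750 nM protein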
Target sequence (P20393 whole entry, looked up): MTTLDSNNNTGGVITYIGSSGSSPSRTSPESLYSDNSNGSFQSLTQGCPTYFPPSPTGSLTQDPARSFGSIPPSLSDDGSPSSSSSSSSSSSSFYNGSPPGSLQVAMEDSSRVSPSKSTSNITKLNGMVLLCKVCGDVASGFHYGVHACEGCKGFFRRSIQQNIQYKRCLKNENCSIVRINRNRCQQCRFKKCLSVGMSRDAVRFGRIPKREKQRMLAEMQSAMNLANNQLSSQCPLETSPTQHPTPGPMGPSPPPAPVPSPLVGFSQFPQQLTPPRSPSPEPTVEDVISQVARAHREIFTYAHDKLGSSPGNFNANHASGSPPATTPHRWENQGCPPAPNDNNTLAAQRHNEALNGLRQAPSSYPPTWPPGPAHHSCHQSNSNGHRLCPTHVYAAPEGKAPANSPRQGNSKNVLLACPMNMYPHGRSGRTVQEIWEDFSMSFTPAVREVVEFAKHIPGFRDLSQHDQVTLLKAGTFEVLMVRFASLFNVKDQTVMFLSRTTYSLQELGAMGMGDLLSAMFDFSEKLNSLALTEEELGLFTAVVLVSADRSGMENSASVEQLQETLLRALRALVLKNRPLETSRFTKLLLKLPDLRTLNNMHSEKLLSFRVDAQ
PKA-R1A activ: PKA-R1A complex activation; P00514+P68181; PKA-R1A dissociation, Cy5-IP20 fluorescence polarization; scaled: DMSO 0%, 113 µM cGMP 100%; activation, % at 11.4 µM; 0.083% of 340,000 active;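 active = percent activation above the mean of all tested compounds plus 3 SD, cut at about 19% in these data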;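 also: higher means more PKAc released from R1A so a rise in polarization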
PKA-R2B act: activates the human PKA-R2B holoenzyme complex; PKA-R2B holoenzyme dissociation, Cy5-IP20 fluorescence polarization; R2B truncated from residue 108, S112A mutant; 0% DMSO only, 100% 113 µM cGMP; activation, % at 11.4 µM; P22694+P31323; 0.079% of 340,000 active;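 active = activation above a cutoff set at the mean over all compounds plus 3 SD, cut at about 18% in these data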;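 also: higher means more holoenzyme dissociation and a rise in polarization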
NR2E3 ag-2: human photoreceptor-specific nuclear receptor agonism; Q9Y5X4; CHO-S Gal4-NCOR/VP16-NR2E3 two-hybrid, luciferase; inhibition of corepressor binding, % at 3.98 µM; 0.35% of 360,000 active; AID 602229;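 active = inhibition above the mean of all tested compounds plus 3 SD, cut at about 70% in these data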;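 also: 0% = DMSO with NR2E3 transfected cells and 100% = cells lacking NR2E3 construct; higher means lower luciferase signal from less NR2E3 corepressor binding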
NR2E3 ag confirm: NR2E3 agonism confirmed in two-hybrid assay. shares compounds with NR2E3 ag-2. CHO-S mammalian two-hybrid NR2E3-NCOR, luciferase luminescence. inhibition, % at 3.98 µM. 51% of 2,300 active. AID 624378;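 active = average inhibition above a cutoff equal to the mean inhibition of all tested compounds plus one SD, cut at about 70% in these data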;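 also: 0% = DMSO in NR2E3 cells and 100% = DMSO in cells lacking NR2E3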
GAL4-VP16 luc: GAL4-VP16 reporter inhibition in NR2E3 agonist counterscreen | inhibition, % at 3.98 µM | 29% of 2,300 active | shares compounds with NR2E3 ag-2 | AID 624379 | CHO-S GAL4-VP16 luciferase reporter, luminescence;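 active = mean inhibition above a cutoff equal to the average over all tested compounds plus one standard deviation, cut at about 70% in these data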;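 also: luciferase from a UAS reporter driven by GAL4-VP16 transactivation; 0% = DMSO with VP16-transfected cells and 100% = DMSO with cells lacking VP16; higher means less reporter light so more repression of VP16 activity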
Active calls of the source: *; / = no result given.

SMILES	NR2E3 ag-1	PG9 Ab binder	Rev-erbA mod	PKA-R1A activ	PKA-R2B act	NR2E3 ag-2	NR2E3 ag confirm	GAL4-VP16 luc
OCC1OC(n2cnc3c(NCc4ccccc4O)ncnc32)C(O)C1O (configuration not stated)	/	-0.8	1.9	4.5	-10.8	71.6*	51.4	48.7
O=c1c2ccccc2n(Cc2ccco2)n1[C@@H](Cc1ccccc1)Cn1cc(-c2ccc(-c3ccccc3)cc2)nn1	/	/	4.6	/	/	/	/	/
Cc1cc2nc(C)n(CCCNC(=O)Nc3cccc4ccccc34)c2cc1C	0.0	-1.6	-6.8	-0.8	-0.7	62.4	76.1*	67.4
Cc1cc(C)cc(N=c2c([N+](=O)[O-])nn(-c3ccc4c(c3)OCCO4)n2O)c1	-4.7	-0.5	9.8	-1.4	0.7	50.1	60.9	12.2
CC(C)(C)C(=O)c1c(N)[nH]c(C(=O)c2ccccc2)c1-c1ccc([N+](=O)[O-])cc1	/	-2.4	2.2	/	/	/	/	/
CCC[C@H]1[C@@H](NC(=O)C2CCOC2)CC[C@@]23CCCN2C(=O)CCC[C@@H]13 (some centres not stated)	/	/	-1.6	/	/	/	/	/
CCOC(=O)c1cnc(-n2nc(C)cc2C)nc1NC1CCCC1	2.4	-0.1	4.9	-11.4	-1.7	94.0*	29.8	-0.2
O=C(c1ccco1)N1CCN(S(=O)(=O)c2ccc(Br)cc2)CC1	-0.8	-0.1	-0.9	-3.6	8.0	-10.0	/	/
COCC(=O)Nc1c(C(=O)Nc2ccc3c(c2)OCO3)oc2ccccc12	-0.8	-1.8	-3.5	-0.8	-7.1	-18.6	/	/
O=C(O)C1CCCCC1C(=O)Nc1ccc2c(c1)OCCO2 (configuration not stated)	3.5	1.5	0.9	1.8	1.9	62.8	6.4	-14.7
Cc1sc2ncnc(NCC(C)(C)N3CCOCC3)c2c1C	2.1	1.6	-4.1	-0.4	-8.4	91.2*	79.7*	65.6
CCN(CC(=O)Nc1cccc(OC)c1)c1ncnc2sc(C)c(C)c12	-0.6	-0.4	0.9	2.5	-4.5	71.2*	88.0*	71.0*
Fc1ccc(-n2nnnc2-c2cnc(-c3cccs3)nc2C(F)(F)F)cc1	0.0	-2.5	7.5	-2.2	0.3	88.3*	91.6*	68.9
CCN(C[C@H]1[C@@H](c2ccc(C3=CCCC3)cc2)[C@H](CO)N1c1nc(C)c(C)s1)S(=O)(=O)c1ccccc1[N+](=O)[O-]	/	/	-1.4	/	/	/	/	/
O=C1N(c2ccccc2)C[C@@H]2C[C@@H](c3cc4ccccc4o3)N3CCC[C@@]123	/	-0.1	-0.7	-9.7	-1.5	77.8*	98.6*	85.0*
COC(=O)[C@]12C[C@H](CC(=O)NCCCN3CCCC3=O)C(=O)N(Cc3ccc4c(c3)OCO4)C1=C[C@H](C(C)(C)C)O[C@@H]2C	/	-0.4	-3.1	/	/	/	/	/
NNC(=O)c1cnn(Cc2ccccc2)c1N	2.8	0.2	-5.1	0.6	-2.9	56.6	-16.5	0.8
O=[N+]([O-])c1cc(-c2ccccc2)cc([N+](=O)[O-])c1O	/	-1.1	13.4	4.5	-14.4	79.5*	100.4*	89.1*
CCC[C@H]1[C@@H](OC(=O)NCc2ccc(C(F)(F)F)cc2)CC[C@@]23CCCN2C(=O)CCC[C@@H]13	/	/	2.9	/	/	/	/	/
Cc1ccc(C2=Nc3ccccc3N=C(c3ccco3)C2)c(O)c1	0.5	-2.8	9.2	-2.2	3.4	-32.2	/	/
COCCN1Cc2cc(C(=O)OC)c3c(c2C1=O)c1cc(OC)ccc1n3C(=O)c1ccccc1	/	0.0	2.7	/	/	/	/	/
CCC1Sc2ccc(S(=O)(=O)CCC(=O)Nc3ccc(C(=O)OC)cc3)cc2NC1=O (configuration not stated)	1.3	1.3	-4.7	-3.2	-1.6	-8.5	/	/
COc1ccc(CNC(=O)c2cccc3c(-c4ccc(F)c(F)c4)coc23)cc1OC	/	/	/	/	/	60.7	79.5*	47.6
COc1cccc(OCCn2cc(C(=O)c3ccco3)c3ccccc32)c1	3.1	-0.5	4.9	2.4	-13.7	-30.8	/	/
COc1cccc(N2CCN(c3nc(C)cc(C)c3C#N)CC2)c1	2.4	-1.3	-2.5	-1.5	-8.0	18.1	/	/
SMILES	NR2E3 ag-1	PG9 Ab binder	Rev-erbA mod	PKA-R1A activ	PKA-R2B act	NR2E3 ag-2	NR2E3 ag confirm	GAL4-VP16 luc
Cc1ccc(C=Nn2c(-c3n[nH]c4c3CCC4)n[nH]c2=S)o1	/	/	-1.7	/	/	/	/	/
CCOc1ccc(S(=O)(=O)NCc2ccncc2)cc1	1.8	1.7	-3.7	-1.0	2.1	92.0*	95.4*	90.0*
Cc1ccc(Cn2cc(CN(C(C)(C)C)S(=O)(=O)c3ccc(F)cc3Br)nn2)cc1	/	/	-5.2	/	/	/	/	/
CC(=O)N1CCc2cc(S(=O)(=O)NC3CCN(C(=O)OCc4ccccc4)CC3)ccc21	/	/	4.2	/	/	/	/	/
CCOc1ccc(CN(C)c2ccc(S(=O)(=O)N3CCN(C)CC3)cc2[N+](=O)[O-])cc1OC	3.1	/	/	-3.0	-8.2	65.7	77.6*	68.5
CCC(NC(=O)C1CCCN(c2ncccn2)C1)c1ccccc1 (configuration not stated)	/	/	3.7	/	/	/	/	/
Cc1ccc2[nH]c3c(N4CCN(Cc5ccccc5)CC4)ncnc3c2c1	-2.2	-1.0	2.7	3.1	1.1	78.7*	88.4*	74.3*
COc1cccc(OCCn2cc(C(C)=O)c3ccccc32)c1	4.6	0.8	-1.0	8.2	-1.8	64.8	79.6*	63.7
Cc1cc(-c2ccccc2)[nH]c(=O)c1S(=O)(=O)c1ccccc1	-4.0	1.2	-2.0	-3.9	-11.7	11.4	/	/
Cc1cc(C(=O)NNc2ccccc2F)no1	-3.7	-3.1	-3.1	-0.6	-2.0	49.8	47.9	0.2
COc1c(C)c2c(c(O)c1C/C=C(\C)CCC(=O)OCCN1CCOCC1)C(=O)OC2	/	/	3.9	/	/	/	/	/
